Reference: BindingDB's records for doi:10.1021/jm970034q (Oxis International, 1998)

Target: T1, Polyunsaturated fatty acid 5-lipoxygenase (Rattus norvegicus, UniProt P12527)
T1 sequence (P12527 whole entry): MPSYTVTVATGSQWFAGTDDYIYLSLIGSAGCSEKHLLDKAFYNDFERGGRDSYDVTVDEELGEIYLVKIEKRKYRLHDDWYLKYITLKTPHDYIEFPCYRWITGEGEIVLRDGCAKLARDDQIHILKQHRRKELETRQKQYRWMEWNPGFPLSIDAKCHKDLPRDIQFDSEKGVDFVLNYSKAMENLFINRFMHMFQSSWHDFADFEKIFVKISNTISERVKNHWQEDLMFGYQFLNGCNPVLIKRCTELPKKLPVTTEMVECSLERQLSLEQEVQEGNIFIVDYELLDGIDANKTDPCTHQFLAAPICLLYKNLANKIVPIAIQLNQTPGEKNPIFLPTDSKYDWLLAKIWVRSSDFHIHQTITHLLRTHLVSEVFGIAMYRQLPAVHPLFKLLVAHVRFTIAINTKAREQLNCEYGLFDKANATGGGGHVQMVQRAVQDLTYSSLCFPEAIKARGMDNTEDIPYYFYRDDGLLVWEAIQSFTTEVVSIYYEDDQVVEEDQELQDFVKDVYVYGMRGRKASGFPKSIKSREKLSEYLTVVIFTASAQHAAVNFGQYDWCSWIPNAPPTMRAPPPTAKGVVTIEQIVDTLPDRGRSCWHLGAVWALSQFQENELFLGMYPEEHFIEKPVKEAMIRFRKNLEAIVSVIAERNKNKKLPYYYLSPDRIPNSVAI
Test: Inhibitory activity against 5-lipoxygenase obtained from rat basophilic leukemia cells
In short: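 IC50 was determined against 5-LO in a broken RBL-1 cell assay, using a crude enzyme preparation from rat basophilic leukemia cells.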

IC50: 300 nM
SMILES: Oc1oc(CCC#Cc2ccccc2CSc2ccccc2)c(O)c1O [3,4-Dihydroxy-5-[4-(2-phenylsulfanylmethyl-phenyl)-but-3-ynyl]-5H-furan-2-one]
